Measurements reported in article PMC8099784 (Redox Biology, 2021).
Where two headings read alike, the source gives them in different places. Peptide text beside a SMILES is read from it. * marks the point of attachment. Cbz = O=C(OCc1ccccc1)*; CH2F = FC*

Legend:
[1] = molecular target: T1, Human Prdx II (Homo sapiens, UniProt P32119); assay: Peroxidase activity of recombinant Prdx II; format: biochemical; settings: Amplex Red probe, Fig. 4I
T1 sequence (P32119 1-198): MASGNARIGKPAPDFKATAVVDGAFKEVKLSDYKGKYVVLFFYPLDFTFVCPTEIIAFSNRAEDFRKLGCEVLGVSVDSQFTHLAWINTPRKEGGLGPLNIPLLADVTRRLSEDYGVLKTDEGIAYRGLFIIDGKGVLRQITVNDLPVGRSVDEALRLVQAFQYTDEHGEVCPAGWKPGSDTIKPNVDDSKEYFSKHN
In short: (§1)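 Human Prdx I or II cloned in pET28a, expressed in E. coli BL21, purified. In 50 mM sodium phosphate pH 7.4, enzyme (30 μM solution) preincubated with compound 30 min at RT. H2O2 (10 μM solution) added for 10 min, then Amplex Red (50 μM solution) with HRP (1 U/mL solution) for 10 min. Fluorescence ex 535/em 595 nm; n = 3.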

[2] = tested on: 7860; assay: MTT cell viability assay, 7860 cells; format: cell-based, human
In short: (§2)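 Cells kept in RPMI 1640 with 10% FBS and penicillin/streptomycin at 37 °C, 5% CO2. Seeded at 5 × 10^3 cells/well overnight, exposed to a concentration series for the stated time. MTT (5 mg/mL) added for 4 h, crystals dissolved in DMSO, absorbance read at 570 nm. Normalized to DMSO vehicle; three independent runs; IC50 by curve fitting.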

[3] = tested on: A549; assay: MTT cell viability assay, A549 cells; format: cell-based; settings: Homo sapiens, A549, read-out: IC50 (μM) A549
In short: as §2

[4] = tested on: HepG2; assay: MTT cell viability assay, HepG2 cells; format: cell-based, human; settings: for effect on 23-induced cell morphological changes and cell viability: HepG2, 10 μM pretreated 1 h; for effect of caspase inhibitors on the effects of 23 on cell viability: HepG2, pretreated 2 h (Z-VAD-FMK 10 μM, Ac-DEVD-CHO 50 μM, Z-LEHD-FMK TFA 20 μM)
In short: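 HepG2 at 5 × 10^3 cells/well, overnight, in RPMI 1640 with 10% FBS. Dose series for 24 h, or 2.5 μM for 24 h after pretreatment: MitoQ 1 μM for 1 h; Fer-1, DFO or Z-VAD-FMK 10 μM for 1 h; or Z-VAD-FMK 10 μM, Ac-DEVD-CHO 50 μM or Z-LEHD-FMK 20 μM for 2 h. MTT 4 h, DMSO, 570 nm. Morphology imaged by inverted microscopy.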

[5] = molecular target: T2, Human Prdx I (Homo sapiens, UniProt Q06830); assay: Peroxidase activity of recombinant Prdx I; format: biochemical; settings: Amplex Red probe, Fig. 4H
T2 sequence (Q06830 1-199): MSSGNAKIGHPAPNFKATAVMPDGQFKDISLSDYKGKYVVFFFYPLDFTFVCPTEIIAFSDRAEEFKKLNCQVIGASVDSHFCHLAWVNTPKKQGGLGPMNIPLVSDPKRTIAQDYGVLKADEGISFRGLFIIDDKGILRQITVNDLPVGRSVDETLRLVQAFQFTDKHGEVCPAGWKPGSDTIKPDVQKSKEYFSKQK
In short: as §1

[6] = tested on: A2780; assay: MTT cell viability assay, A2780 cells; format: cell-based; settings: Homo sapiens, A2780, read-out: IC50 (μM) A2780
In short: as §2

[7] = tested on: HBE; assay: MTT cell viability assay, HBE normal lung cells; format: cell-based, human; settings: read-out: IC50 (μM) HBE
In short: as §2

[8] = tested on: HepG2 cells; assay: Mitochondrial membrane potential; format: cell-based, human; settings: HepG2, 10 μM pretreated 2 h, then 2.5 μM 23 for 24 h
In short: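 Cells seeded at 1.6 × 10^5 per well and exposed to treatment. Loaded with JC-1 for 1 h at 37 °C, washed twice in PBS, then held in serum-free medium. Red/green fluorescence ratio measured by flow cytometry.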

[9] = tested on: HepG2 cells; assay: ROS detection by DCFH-DA, HepG2; format: cell-based, human; settings: then 2.5 μM 23 for 24 h
In short: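 Cells seeded at 1.6 × 10^5 per well and exposed to treatment; HepG2 variants used MitoQ 1 μM for 1 h or a caspase-inhibitor pretreatment before 2.5 μM for 24 h. Trypsinized cells incubated 30 min in PBS with 10 μM DCFH-DA. Green fluorescence read on the FL1 flow-cytometry channel.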

[10] = tested on: HepG2 cells; assay: C11-BODIPY lipid peroxidation assay, HepG2; format: cell-based, human; settings: HepG2, 10 μM pretreated 1 h, then 2.5 μM 23 for 24 h
In short: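 HepG2, 1.6 × 10^5 cells/well. Treated at 1.25, 2.5 or 5 μM for 24 h, or 2.5 μM for 0–24 h; some wells pretreated 1 h with Fer-1, DFO or Z-VAD-FMK (each 10 μM). Trypsinized cells stained in PBS with 1.5 μM C11-BODIPY, 15 min, 37 °C; FL1 flow cytometry. Mean ± SD, n = 3.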

For `C=C1C(=O)[C@]23C[C@H]1C[C@H](OC(C)=O)[C@H]2[C@]1(C)[C@@H](OC(C)=O)C[C@H](O)C(C)(C)[C@H]1C(=O)[C@@H]3OC(C)=O` [Adenanthin], the “peroxidase activity of recombinant Prdx II” value [1] was “effectively inhibited”, the IC50 ([2]; Homo sapiens, 786-0, read-out: IC50 (μM) 7860) was 5.5 ± 0.6 µM and the IC50 [3] was 8.5 ± 1 µM. For the same compound, the IC50 ([4]; Homo sapiens, HepG2, read-out: IC50 (μM) HepG2) was 7.3 ± 0.8 µM, the “peroxidase activity of recombinant Prdx I” value [5] was “effectively inhibited” and the IC50 [6] was 5.4 ± 0.9 µM. The IC50 ([7]; Homo sapiens, HBE) was 7.7 ± 1.1 µM.
Compound `N.N.[Cl][Pt][Cl]` [Cisplatin] has an IC50 ([2]; read-out: IC50 (μM) 7860, cytotoxicity, MTT, mean ± SD) of 13.5 ± 1.3 µM, an IC50 ([4]; read-out: IC50 (μM) HepG2, cytotoxicity, MTT, mean ± SD) of 8.5 ± 0.4 µM and an IC50 ([7]; cytotoxicity, MTT, normal lung cell line, mean ± SD) of 9.2 ± 1.4 µM.
`COC(=O)C[C@H](NC(=O)[C@H](C)NC(=O)[C@@H](NC(=O)OCc1ccccc1)C(C)C)C(=O)CF` [Z-VAD-FMK] (Cbz-Val-Ala-Asp(OMe)-CH2F) was tested, and the “effect on the changes in MMP caused by 23” value [8] was “no effect”, the “effect on the changes in ROS caused by 23” value ([9]; HepG2, 10 μM pretreated 2 h) was “no effect” and the “effect on 23-induced cell morphological changes and cell viability” value ([4]; then 2.5 μM 23 for 24 h, MTT) was “markedly blocked”. For the same compound, the “effect of caspase inhibitors on the effects of 23 on cell viability” value (shortened to “effect of caspase inhibitors”) ([4]; then 2.5 μM 23 for 24 h) was “partially reversed”.
For `COC1=C(OC)C(=O)C(CCCCCCCCCC[P+](c2ccccc2)(c2ccccc2)c2ccccc2)=C(C)C1=O` [MitoQ], the “effect on 23-induced ROS accumulation” value ([9]; HepG2, pretreated 1 μM 1 h) was “reversed” and the “effect on 23-induced cell viability inhibition” value ([4]; HepG2, pretreated 1 μM 1 h, then 2.5 μM 23 for 24 h, MTT) was “reversed”.
For `CC(=O)N[C@@H](CC(=O)O)C(=O)N[C@@H](CCC(=O)O)C(=O)N[C@H](C(=O)N[C@H](C=O)CC(=O)O)C(C)C` [Ac-DEVD-CHO], the “effect of caspase inhibitors” value ([4]; then 2.5 μM 23 for 24 h) was “partially reversed”.
For `CCOC(=O)c1ccc(NC2CCCCC2)c(N)c1` [Fer-1], the “effect on 23-induced lipid peroxidation” value [10] was “attenuated” and the “effect on 23-induced cell morphological changes and cell viability” value ([4]; then 2.5 μM 23 for 24 h, MTT) was “markedly blocked”.
With `CC(=O)N(O)CCCCCNC(=O)CCC(=O)N(O)CCCCCNC(=O)CCC(=O)N(O)CCCCCN` [DFO] the “effect on 23-induced lipid peroxidation” value [10] was “attenuated” and the “effect on 23-induced cell morphological changes and cell viability” value ([4]; then 2.5 μM 23 for 24 h, MTT) was “markedly blocked”.
With `COC(=O)CC[C@H](NC(=O)[C@H](CC(C)C)NC(=O)OCc1ccccc1)C(=O)N[C@@H](Cc1cnc[nH]1)C(=O)N[C@@H](CC(=O)OC)C(=O)CF.O=C(O)C(F)(F)F` [Z-LEHD-FMK TFA] (Cbz-LE(OMe)HD(OMe)-CH2F) the “effect of caspase inhibitors” value ([4]; then 2.5 μM 23 for 24 h) was “partially reversed”.
